A short description of assay [1]: Inhibition of IRK at 10 uM by HTRF assay relative to control. The gist of the method: (§1)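 HTRF kinase assay, one panel of kinases. Inhibitor stock 50 µM in 100% DMSO; tested at 10 µM. ATP and substrate at final levels near Km. Final buffer: 50 mM Hepes/NaOH pH 7.4, 40 µM Na3VO4, 0.005% Tween-20, 1 mM DTT, MnCl2 or MgCl2 at kinase-dependent levels. Started by adding ATP/substrate. Reaction run at room temperature, time varied by kinase. Detection mix in 50 mM Hepes pH 7.4, 0.1% BSA, 150 mM KF, incubated ≥1 h at room temperature. Activity expressed as % of uninhibited control; n=2.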

The target of assay [2] is Vascular endothelial growth factor receptor 1 (Homo sapiens) (UniProt P17948). The assay is described as follows: Inhibition of FLT1 at 10 uM by HTRF assay relative to control. The gist of the method:
as §1

The target of assay [3] is Epidermal growth factor receptor (Homo sapiens) (UniProt P00533). The assay is described as follows: Inhibition of EGFR at 10 uM by HTRF assay relative to control. The gist of the method: as §1
Epidermal growth factor receptor (Homo sapiens), sequence (P00533 whole entry): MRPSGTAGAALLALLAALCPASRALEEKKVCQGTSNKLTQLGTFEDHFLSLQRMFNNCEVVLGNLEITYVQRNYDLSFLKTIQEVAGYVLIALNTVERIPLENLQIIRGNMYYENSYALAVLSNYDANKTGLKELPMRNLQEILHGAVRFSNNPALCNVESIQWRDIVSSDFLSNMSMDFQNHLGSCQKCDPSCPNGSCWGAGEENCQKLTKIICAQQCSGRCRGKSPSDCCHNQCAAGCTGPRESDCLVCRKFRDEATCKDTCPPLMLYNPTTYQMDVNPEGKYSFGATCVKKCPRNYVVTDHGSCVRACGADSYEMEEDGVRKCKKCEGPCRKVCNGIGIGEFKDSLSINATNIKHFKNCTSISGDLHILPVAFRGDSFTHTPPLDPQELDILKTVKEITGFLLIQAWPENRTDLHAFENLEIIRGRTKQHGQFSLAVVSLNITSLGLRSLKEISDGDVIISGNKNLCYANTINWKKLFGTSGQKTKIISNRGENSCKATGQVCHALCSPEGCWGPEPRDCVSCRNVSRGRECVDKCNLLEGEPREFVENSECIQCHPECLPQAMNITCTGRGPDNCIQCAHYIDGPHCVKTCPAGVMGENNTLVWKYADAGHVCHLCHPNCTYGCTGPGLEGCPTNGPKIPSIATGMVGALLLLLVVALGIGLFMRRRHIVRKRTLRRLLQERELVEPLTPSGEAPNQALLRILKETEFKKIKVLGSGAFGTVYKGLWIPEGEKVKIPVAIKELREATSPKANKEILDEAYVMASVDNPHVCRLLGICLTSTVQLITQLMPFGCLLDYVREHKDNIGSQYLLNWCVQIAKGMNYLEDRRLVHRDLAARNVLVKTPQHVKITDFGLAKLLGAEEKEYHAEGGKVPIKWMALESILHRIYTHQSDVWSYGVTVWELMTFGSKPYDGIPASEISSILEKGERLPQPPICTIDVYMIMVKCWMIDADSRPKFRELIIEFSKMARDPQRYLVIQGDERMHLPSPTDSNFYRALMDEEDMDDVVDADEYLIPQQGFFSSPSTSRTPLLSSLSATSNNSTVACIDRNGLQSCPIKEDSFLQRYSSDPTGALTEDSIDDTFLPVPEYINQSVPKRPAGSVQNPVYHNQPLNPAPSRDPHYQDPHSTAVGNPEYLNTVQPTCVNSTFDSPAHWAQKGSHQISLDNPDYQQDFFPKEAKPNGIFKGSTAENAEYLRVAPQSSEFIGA
Assay [4] addresses T1, Mitogen-activated protein kinase 12 (Homo sapiens) (UniProt P53778).
T1 sequence (whole entry): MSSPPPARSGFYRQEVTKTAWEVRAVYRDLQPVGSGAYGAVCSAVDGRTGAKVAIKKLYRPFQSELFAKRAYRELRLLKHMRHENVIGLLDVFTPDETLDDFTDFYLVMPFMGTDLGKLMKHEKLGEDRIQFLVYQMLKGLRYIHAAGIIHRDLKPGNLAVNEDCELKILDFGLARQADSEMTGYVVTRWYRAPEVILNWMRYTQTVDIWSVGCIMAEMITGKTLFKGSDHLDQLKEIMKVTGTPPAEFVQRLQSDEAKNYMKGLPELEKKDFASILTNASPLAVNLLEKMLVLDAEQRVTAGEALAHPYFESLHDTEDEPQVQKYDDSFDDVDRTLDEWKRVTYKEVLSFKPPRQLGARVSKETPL
The assay is described as follows: Inhibition of p38-gamma at 10 uM by HTRF assay relative to control. The gist of the method:
as §1

The target in assay [5] is Mitogen-activated protein kinase 14 (Homo sapiens) (UniProt Q16539). The assay is described as follows: Inhibition of p38alpha at 10 uM by HTRF assay relative to control. The essentials:
as §1

Assay [6] concerns the target Mitogen-activated protein kinase 9 (Homo sapiens) (UniProt P45984). The assay is described as follows: Inhibition of JNK2 at 10 uM by HTRF assay relative to control. The essentials:
as §1

In assay [7] the target is Cyclin-dependent kinase 2 (Homo sapiens) (UniProt P24941). The assay is described as follows: Inhibition of CDK2 at 10 uM by HTRF assay relative to control. The essentials:
as §1

Assay [8] deals with T2, Calcium/calmodulin-dependent protein kinase type IV (Homo sapiens) (UniProt Q16566).
T2 sequence (whole entry): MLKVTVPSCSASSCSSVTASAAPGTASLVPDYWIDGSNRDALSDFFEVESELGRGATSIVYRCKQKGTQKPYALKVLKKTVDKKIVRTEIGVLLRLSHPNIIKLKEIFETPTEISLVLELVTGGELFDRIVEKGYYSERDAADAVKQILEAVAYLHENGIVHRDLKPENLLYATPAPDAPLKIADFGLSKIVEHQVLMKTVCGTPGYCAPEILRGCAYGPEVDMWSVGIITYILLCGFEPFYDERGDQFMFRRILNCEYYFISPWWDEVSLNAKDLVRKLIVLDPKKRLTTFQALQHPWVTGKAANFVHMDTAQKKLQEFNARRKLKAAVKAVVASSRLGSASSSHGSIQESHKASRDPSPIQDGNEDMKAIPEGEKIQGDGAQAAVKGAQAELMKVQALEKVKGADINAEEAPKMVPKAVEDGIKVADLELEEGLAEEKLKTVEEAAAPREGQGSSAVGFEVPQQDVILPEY
The assay is described as follows: Inhibition of CaMK4 at 10 uM by HTRF assay relative to control. The gist of the method: as §1

Assay [9] addresses Proto-oncogene tyrosine-protein kinase Src (Homo sapiens) (UniProt P12931). The assay is described as follows: Inhibition of Src at 10 uM by HTRF assay relative to control. The gist of the method:
as §1

The target of assay [10] is T3, Tyrosine-protein kinase JAK3 (Homo sapiens) (UniProt P52333).
T3 sequence (whole entry): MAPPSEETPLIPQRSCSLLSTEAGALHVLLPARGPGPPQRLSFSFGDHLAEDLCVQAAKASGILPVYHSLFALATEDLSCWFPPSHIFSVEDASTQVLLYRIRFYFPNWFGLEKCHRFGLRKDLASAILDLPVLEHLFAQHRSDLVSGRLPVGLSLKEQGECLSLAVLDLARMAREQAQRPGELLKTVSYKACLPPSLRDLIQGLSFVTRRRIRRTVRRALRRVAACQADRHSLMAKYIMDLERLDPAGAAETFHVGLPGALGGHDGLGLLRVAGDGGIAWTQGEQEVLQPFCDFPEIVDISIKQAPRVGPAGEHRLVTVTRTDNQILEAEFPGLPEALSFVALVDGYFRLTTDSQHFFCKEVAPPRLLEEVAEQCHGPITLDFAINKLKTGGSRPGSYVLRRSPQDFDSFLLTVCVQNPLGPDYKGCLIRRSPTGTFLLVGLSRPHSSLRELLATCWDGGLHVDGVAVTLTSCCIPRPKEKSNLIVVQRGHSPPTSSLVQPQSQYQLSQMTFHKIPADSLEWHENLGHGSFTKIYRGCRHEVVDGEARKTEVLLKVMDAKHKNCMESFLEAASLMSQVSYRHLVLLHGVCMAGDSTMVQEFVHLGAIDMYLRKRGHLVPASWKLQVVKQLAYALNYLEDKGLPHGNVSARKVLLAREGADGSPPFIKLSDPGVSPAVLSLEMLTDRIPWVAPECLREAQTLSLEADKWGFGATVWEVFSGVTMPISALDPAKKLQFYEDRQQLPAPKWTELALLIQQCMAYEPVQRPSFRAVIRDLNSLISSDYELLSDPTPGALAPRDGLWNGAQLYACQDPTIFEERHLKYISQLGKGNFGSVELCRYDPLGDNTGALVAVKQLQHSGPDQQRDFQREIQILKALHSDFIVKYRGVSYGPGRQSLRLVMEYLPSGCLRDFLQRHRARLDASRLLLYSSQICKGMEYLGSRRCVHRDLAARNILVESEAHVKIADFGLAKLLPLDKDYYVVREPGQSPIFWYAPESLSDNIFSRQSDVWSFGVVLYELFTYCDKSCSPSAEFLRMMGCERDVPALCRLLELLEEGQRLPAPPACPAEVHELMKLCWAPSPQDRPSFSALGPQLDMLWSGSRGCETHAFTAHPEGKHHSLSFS
The assay is described as follows: Inhibition of JAK3 at 10 uM by HTRF assay relative to control. The essentials: as §1

For assay [11], the target named is Protein-tyrosine kinase 6 (Homo sapiens) (UniProt Q13882). The assay is described as follows: Inhibition of Brk at 10 uM by HTRF assay relative to control. The gist of the method: as §1
Protein-tyrosine kinase 6 (Homo sapiens), sequence (Q13882 whole entry, looked up): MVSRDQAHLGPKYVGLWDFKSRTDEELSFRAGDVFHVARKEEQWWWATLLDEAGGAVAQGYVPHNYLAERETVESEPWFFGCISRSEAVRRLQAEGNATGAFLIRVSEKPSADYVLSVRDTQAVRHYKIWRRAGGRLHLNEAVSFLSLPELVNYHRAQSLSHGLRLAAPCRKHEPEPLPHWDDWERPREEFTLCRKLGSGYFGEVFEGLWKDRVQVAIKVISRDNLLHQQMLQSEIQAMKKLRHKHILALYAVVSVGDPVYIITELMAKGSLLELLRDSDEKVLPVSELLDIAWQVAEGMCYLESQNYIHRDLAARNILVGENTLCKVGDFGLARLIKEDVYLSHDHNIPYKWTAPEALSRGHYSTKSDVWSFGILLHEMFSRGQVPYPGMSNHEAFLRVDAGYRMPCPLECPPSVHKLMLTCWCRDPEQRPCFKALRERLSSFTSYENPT

Mitogen-activated protein kinase 9 (Homo sapiens), sequence (P45984 whole entry, looked up): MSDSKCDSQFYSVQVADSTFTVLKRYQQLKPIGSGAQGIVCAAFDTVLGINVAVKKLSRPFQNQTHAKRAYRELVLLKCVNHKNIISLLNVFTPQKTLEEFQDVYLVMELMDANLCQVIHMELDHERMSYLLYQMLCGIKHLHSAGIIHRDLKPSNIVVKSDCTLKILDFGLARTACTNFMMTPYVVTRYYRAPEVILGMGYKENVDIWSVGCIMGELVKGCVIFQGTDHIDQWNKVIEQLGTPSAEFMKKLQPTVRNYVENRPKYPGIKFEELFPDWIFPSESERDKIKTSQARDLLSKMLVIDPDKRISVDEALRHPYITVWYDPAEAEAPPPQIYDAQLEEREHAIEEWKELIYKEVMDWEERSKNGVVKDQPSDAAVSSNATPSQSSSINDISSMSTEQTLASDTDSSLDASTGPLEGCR
Proto-oncogene tyrosine-protein kinase Src (Homo sapiens), sequence (P12931 2-536 limits assumed): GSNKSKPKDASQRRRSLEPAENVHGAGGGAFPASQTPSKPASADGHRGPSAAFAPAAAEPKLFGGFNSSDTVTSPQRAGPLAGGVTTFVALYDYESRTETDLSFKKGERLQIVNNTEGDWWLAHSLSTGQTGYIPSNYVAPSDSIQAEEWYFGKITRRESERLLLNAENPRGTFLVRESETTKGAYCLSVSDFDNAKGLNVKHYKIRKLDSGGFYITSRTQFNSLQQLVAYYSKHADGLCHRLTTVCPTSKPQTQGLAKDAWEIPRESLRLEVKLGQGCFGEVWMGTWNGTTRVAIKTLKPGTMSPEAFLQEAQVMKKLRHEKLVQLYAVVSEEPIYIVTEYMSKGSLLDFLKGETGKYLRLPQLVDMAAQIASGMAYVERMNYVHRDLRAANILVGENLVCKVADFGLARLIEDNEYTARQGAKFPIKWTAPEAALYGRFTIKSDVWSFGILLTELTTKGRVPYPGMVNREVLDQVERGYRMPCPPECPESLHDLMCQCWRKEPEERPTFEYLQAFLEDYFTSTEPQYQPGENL
Mitogen-activated protein kinase 14 (Homo sapiens), sequence (Q16539 whole entry): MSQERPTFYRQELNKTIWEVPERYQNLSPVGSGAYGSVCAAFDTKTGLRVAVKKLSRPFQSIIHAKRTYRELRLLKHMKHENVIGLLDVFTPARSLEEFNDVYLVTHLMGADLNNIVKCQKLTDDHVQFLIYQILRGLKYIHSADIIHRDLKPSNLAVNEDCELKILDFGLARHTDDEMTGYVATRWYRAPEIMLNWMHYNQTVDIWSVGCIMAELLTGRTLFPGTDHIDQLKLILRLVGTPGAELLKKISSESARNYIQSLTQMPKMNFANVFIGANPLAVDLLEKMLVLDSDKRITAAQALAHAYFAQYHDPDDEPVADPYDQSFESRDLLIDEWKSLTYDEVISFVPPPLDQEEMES
Vascular endothelial growth factor receptor 1 (Homo sapiens), sequence (P17948 whole entry): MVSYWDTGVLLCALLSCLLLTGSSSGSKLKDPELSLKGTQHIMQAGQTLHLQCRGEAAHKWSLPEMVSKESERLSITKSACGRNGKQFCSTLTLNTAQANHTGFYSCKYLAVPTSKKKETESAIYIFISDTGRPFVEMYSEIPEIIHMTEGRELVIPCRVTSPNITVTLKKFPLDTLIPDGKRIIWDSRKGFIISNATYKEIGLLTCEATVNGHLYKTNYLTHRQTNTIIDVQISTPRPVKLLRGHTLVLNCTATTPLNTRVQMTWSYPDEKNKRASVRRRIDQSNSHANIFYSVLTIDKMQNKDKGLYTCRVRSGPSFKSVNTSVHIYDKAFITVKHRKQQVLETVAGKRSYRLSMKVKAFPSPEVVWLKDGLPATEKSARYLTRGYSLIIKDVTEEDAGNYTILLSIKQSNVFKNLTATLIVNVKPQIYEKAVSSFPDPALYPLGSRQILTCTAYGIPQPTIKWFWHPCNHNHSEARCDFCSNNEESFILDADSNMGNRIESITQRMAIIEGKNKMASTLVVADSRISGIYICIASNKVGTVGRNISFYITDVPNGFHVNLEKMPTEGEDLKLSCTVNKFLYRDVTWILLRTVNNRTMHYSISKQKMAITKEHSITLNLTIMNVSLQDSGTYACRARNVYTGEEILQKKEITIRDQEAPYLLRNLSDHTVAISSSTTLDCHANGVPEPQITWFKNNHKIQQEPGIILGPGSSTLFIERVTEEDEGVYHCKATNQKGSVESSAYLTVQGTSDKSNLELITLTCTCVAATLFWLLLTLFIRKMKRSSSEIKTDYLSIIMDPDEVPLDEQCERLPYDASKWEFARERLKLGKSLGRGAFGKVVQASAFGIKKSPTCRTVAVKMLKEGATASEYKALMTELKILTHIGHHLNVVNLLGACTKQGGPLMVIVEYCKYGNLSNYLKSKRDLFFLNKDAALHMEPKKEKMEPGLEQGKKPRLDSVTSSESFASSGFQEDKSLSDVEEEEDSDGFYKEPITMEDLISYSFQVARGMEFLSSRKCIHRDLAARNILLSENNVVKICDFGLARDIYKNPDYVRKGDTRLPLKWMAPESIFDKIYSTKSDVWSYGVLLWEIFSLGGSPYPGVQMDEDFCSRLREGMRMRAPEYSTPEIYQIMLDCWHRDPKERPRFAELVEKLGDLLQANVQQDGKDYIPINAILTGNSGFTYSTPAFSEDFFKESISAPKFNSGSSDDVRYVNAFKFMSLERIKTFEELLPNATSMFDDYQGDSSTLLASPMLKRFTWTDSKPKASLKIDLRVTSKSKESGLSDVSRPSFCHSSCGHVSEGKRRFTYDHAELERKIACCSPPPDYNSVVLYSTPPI

Take `Cc1cccc(N(C)c2cc(Nc3cccc(C(=O)NCCCn4ccnc4)c3)ncn2)c1`: the inhibition came out at 0% in assay [1]; 0% in assay [2]; 100% in [3]; 2% in assay [4]; 20% in assay [5]; 22% in assay [6]. Also, the inhibition in [7] is 12%; in [8], 0%; in assay [9], 24%; in assay [10], 3%; in assay [11], 12%.

For `Cc1cccc(Oc2ccnc(N3CCC[C@H]3C(=O)NCCCn3ccnc3)n2)c1`, the inhibition in [1] came out at 1%; in assay [2], 0%; in assay [3] it was 0%; in [4] it was 0%; in [5], 3%; in assay [6], 7%. The inhibition came to 3% in [7]; 0% in [8]; 0% in assay [9]; 7% in [10]; 0% in assay [11].

For the compound `CN(C)c1ccc(C(=O)N2CCN(c3ncnc4c3CN(Cc3ccccc3)CC4)CC2)c2ccccc12`, the inhibition in assay [1] amounted to 0%; in [2], 0%; in assay [3], 0%; in assay [4], 0%; in assay [5], 4%; in [6], 1%. Moreover, the inhibition in assay [7] came out at 5%; in [8], 0%; in assay [9], 0%; in assay [10] it was 7%; in assay [11], 0%.

For `Nc1nc(Nc2ccccc2)cc(N2CCC(C(=O)NCCc3ccccn3)CC2)n1`, the inhibition in [1] worked out at 0%; in assay [2], 0%; in assay [3] it was 0%; in assay [4], 6%; in assay [5], 12%; in assay [6], 1%. Also, the inhibition in assay [7] is 17%; in assay [8], 0%; in assay [9], 0%; in assay [10], 0%; in [11], 10%.

Regarding `O=C(CN1CCN(c2ncnc3c2CN(Cc2ccccc2)CC3)CC1)Nc1cc(F)ccc1F`, the inhibition in [1] was found to be 0%; in assay [2], 0%; in assay [3], 0%; in [4], 0%; in [5] it was 3%; in assay [6] it was 1%. The inhibition in assay [7] was determined as 9%; in assay [8], 0%; in [9], 1%; in assay [10] it was 2%; in assay [11] it was 9%.

Take `O=C(NCCc1ccc(O)cc1)c1cccc(Nc2nccc(Nc3ccc4ncsc4c3)n2)c1`: the inhibition in [1] came to 1%; in assay [2] it was 42%; in [3], 0%; in [4] it was 0%; in [5] it was 9%; in [6], 39%. The inhibition in assay [7] came to 8%; in [8] it was 0%; in [9], 71%; in assay [10], 11%; in assay [11], 18%.

Turning to `Cc1cccc(N(C)c2cc(Nc3cccc(C(=O)N4CCCC5CCCCC54)c3)ncn2)c1` (stereo not drawn), the inhibition in assay [1] turned out to be 0%; in assay [2] it was 8%; in assay [3], 84%; in [4], 1%; in [5] it was 0%; in assay [6] it was 0%. The inhibition in assay [7] is 4%; in assay [8] it was 0%; in [9] it was 3%; in assay [10] it was 0%; in assay [11], 32%.

Consider `COc1ccc(-c2noc(CN3CCN(c4cc(Nc5cccc(O)c5)ncn4)CC3)n2)cc1`, for which the inhibition in [1] came out at 0%; in assay [2], 0%; in assay [3] it was 17%; in assay [4] it was 0%; in [5], 1%; in assay [6] it was 2%. For the same compound, the inhibition in assay [7] came out at 6%; in assay [8], 0%; in [9] it was 3%; in [10] it was 9%; in [11] it was 5%.

For `Cc1cccc(Oc2ccnc(N3CCC[C@H]3C(=O)NCc3cccnc3)n2)c1`, the inhibition in assay [1] came out at 0%; in assay [2], 0%; in [3], 0%; in [4] it was 0%; in [5], 0%; in assay [6], 4%. For the same compound, the inhibition in assay [7] stood at 8%; in assay [8], 0%; in [9], 0%; in assay [10] it was 0%; in [11], 0%.

On to `Cc1cccc(Nc2cc(Nc3cccc(C(=O)N(CC(C)O)CC(C)O)c3)ncn2)c1` (stereo not drawn), for which the inhibition in assay [1] came to 0%; in [2] it was 83%; in assay [3] it was 100%; in assay [4] it was 0%; in [5], 11%; in [6], 8%. The inhibition in assay [7] is 3%; in [8] it was 0%; in [9], 26%; in [10], 7%; in [11] it was 23%.

For `Cc1cc(C(=O)N2CCN(c3ncnc4c3CN(Cc3ccccc3)CC4)CC2)c(C)n1C`, the inhibition was determined as 0% in [1]; 0% in [2]; 0% in assay [3]; 0% in assay [4]; 0% in [5]; 3% in [6]. In addition, the inhibition in assay [7] is 3%; in assay [8], 0%; in [9], 0%; in assay [10], 0%; in assay [11], 22%.

`O=C(NC[C@@H]1CCCO1)c1cccc(Nc2nccc(Nc3ccc4ncsc4c3)n2)c1`: the inhibition in [1] stood at 83%; in assay [2] it was 87%; in [3], 43%; in assay [4] it was 3%; in [5], 12%; in assay [6], 87%. In addition, the inhibition is 38% in assay [7]; 0% in assay [8]; 97% in assay [9]; 84% in assay [10]; 81% in assay [11].

`Clc1ccc2sc(CN3CCN(c4ncnc5c4CN(Cc4ccccc4)CC5)CC3)cc2c1`: the inhibition in assay [1] was 7%; in assay [2] it was 0%; in assay [3], 0%; in assay [4], 2%; in assay [5], 10%; in assay [6] it was 5%. For the same compound, the inhibition in assay [7] came to 16%; in assay [8], 0%; in assay [9] it was 0%; in assay [10], 0%; in [11] it was 2%.

These data come from ChEMBL document CHEMBL1150387, “Development and experimental validation of a docking strategy for the generation of kinase-targeted libraries” (J Med Chem, 2008).
